Laboratory results published in ChEMBL document CHEMBL1165982, “Induction of G(2)/M phase arrest and apoptosis by oridonin in human laryngeal carcinoma cells” (J Nat Prod, 2010).
pIC50: −log10 of the molar value. The source made the active and inactive calls. The calls are words filed in the database; no cut-off is given here.

Columns and labels:
HEp-2 [1] = assay: Cytotoxicity against human Hep2 cells after 24 hrs by MTT assay; assay type: functional, cell-based; conditions: HEp-2, 24 h
In short: (§1)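 Cells seeded at 1.2 × 10^4 per well in 96-well plates, grown 24 h, then treated over 10.7–81 µM for 6, 12, 24, 36 or 48 h. Viability read by MTT. DMSO kept below 0.05%. IC50 taken at 24 h.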

HEp-2 [2] = assay: Cytotoxicity against human Hep2 cells at 36 uM after 24 hrs by MTT assay; assay type: functional; in short: as §1
HEp-2 [3] = assay: Induction of apoptosis in human Hep2 cells assessed as accumulation in subG1 phase using PI staining by flow cytometeric analysis; assay type: functional
In short: (§2)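 ATCC HEp-2 in RPMI-1640 with 10% FBS at 37 °C, 5% CO2, exposed to 36 µM for 0, 6, 12 or 24 h. 1 × 10^6 cells were fixed in 70% ethanol at 4 °C for at least 12 h, then stained on ice in the dark for 30 min with 50 µg/mL PI plus 1 mg/mL RNase A. Read by flow cytometry, ≥10 000 cells per sample. SubG1 counted as the apoptotic fraction. n = 3.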

HEp-2 [4] = assay: Induction of apoptosis in human Hep2 cells assessed as morphological changes at 36 uM after 24 hrs by microscopy; assay type: functional, cell-based
HEp-2 [5] = assay: Cell cycle arrest in human Hep2 cells assessed as accumulation at G2/M phase at 36 uM after 6 hrs using propidium iodide staining by flow cytometry; assay type: functional; in short: as §2
HEp-2 [6] = assay: Cell cycle arrest in human Hep2 cells assessed as accumulation at G2/M phase at 36 uM after 12 hrs using propidium iodide staining by flow cytometry; assay type: functional; in short: as §2
HEp-2 [7] = assay: Cell cycle arrest in human Hep2 cells assessed as accumulation at G2/M phase at 36 uM after 24 hrs using propidium iodide staining by flow cytometry; assay type: functional; in short: as §2
HEp-2 [8] = assay: Induction of ROS generation in human Hep2 cells at 36 uM after 3 hrs relative to control; assay type: functional, cell-based
In short: (§3)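 Cells exposed to 36 µM for 0, 3, 6, 12 or 24 h, then loaded with DCF-DA (10 mM as printed) for 15 min at 37 °C. Harvested, resuspended in PBS and read by flow cytometry (ex 480 nm, em 525 nm). Result given as % DCF-positive cells. n = 3.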

HEp-2 [9] = assay: Induction of ROS generation in human Hep2 cells assessed as ratio of DCF-positive cells at 36 uM after 3 hrs relative to control; assay type: functional; in short: as §3
HEp-2 [10] = assay: Induction of ROS generation in human Hep2 cells assessed as ratio of DCF-positive cells at 36 uM after 6 hrs relative to control; assay type: functional; in short: as §3
HEp-2 [11] = assay: Induction of ROS generation in human Hep2 cells assessed as ratio of DCF-positive cells at 36 uM after 12 hrs relative to control; assay type: functional; in short: as §3
HEp-2 [12] = assay: Induction of ROS generation in human Hep2 cells assessed as ratio of DCF-positive cells at 36 uM after 24 hrs relative to control; assay type: functional; in short: as §3
HEp-2 [13] = assay: Induction of ROS generation in human Hep2 cells assessed as ROS level at 36 uM after 24 hrs in presence of N-acetyl-cysteine ROS scavenger; assay type: functional
In short: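 ROS read as % DCF-positive cells after 24 h co-incubation of 36 µM with 2.5 mM N-acetylcysteine. DCF-DA loading 15 min at 37 °C; flow cytometry at ex 480 / em 525 nm. n = 3.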

HEp-2 [14] = assay: Induction of apoptosis in human Hep2 cells assessed as accumulation in subG1 phase using PI staining at 36 uM after 24 hrs by flow cytometeric analysis in presence of N-acetyl-cysteine ROS scavenger; assay type: functional
In short: (§4)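 HEp-2 cells were pretreated 1 h with 2.5 mM N-acetylcysteine, then co-incubated with 36 µM for 24 h. They were then fixed in 70% ethanol (≥12 h, 4 °C) and stained on ice in the dark for 30 min with 50 µg/mL PI and 1 mg/mL RNase A. G2/M and subG1 fractions were read by flow cytometry, ≥10 000 cells counted. n = 3.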

HEp-2 [15] = assay: Induction of apoptosis in human Hep2 cells assessed as accumulation in G2/M phase using PI staining at 36 uM after 24 hrs by flow cytometeric analysis in presence of N-acetyl-cysteine ROS scavenger; assay type: functional; in short: as §4
HEp-2 [16] = assay: Induction of apoptosis in human Hep2 cells assessed as apoptotic bodies using acridine orange staining at 36 uM after 24 hrs by microscopic analysis; assay type: functional, cell-based
HEp-2 [17] = assay: Induction of apoptosis in human Hep2 cells assessed as fragmented DNA using acridine orange staining at 36 uM after 24 hrs by microscopic analysis; assay type: functional, cell-based
HEp-2 [18] = assay: Induction of apoptosis in human Hep2 cells assessed as apoptotic bodies using acridine orange staining at 36 uM after 24 hrs by microscopic analysis in presence of N-acetyl-cysteine ROS scavenger; assay type: functional, cell-based
HEp-2 [19] = assay: Induction of apoptosis in human Hep2 cells assessed as fragmented DNA using acridine orange staining at 36 uM after 24 hrs by microscopic analysis in presence of N-acetyl-cysteine ROS scavenger; assay type: functional, cell-based
HEp-2 [20] = assay: Induction of apoptosis in human Hep2 cells assessed as decrease in mitochondrial membrane potential using rhodamine 123 staining at 36 uM after 24 hrs by FACScan flow cytometry; assay type: functional; parameters: scale not given: the % may be the effect or the level left
In short: (§5)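 Membrane potential: HEp-2 exposed to 36 µM for 0–24 h, alone or with 2.5 mM N-acetylcysteine for 24 h. Cells collected into PBS with 1 µg/mL rhodamine-123, held 15 min at 37 °C, then read by flow cytometry for % rhodamine-123-bright cells. n = 3.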

HEp-2 [21] = assay: Induction of apoptosis in human Hep2 cells assessed as decrease in mitochondrial membrane potential using rhodamine 123 staining at 36 uM after 24 hrs by FACScan flow cytometry in presence of N-acetyl-cysteine ROS scavenger; assay type: functional; parameters: scale not given: the % may be the effect or the level left; in short: as §5
HEp-2 [22] = assay: Induction of apoptosis in human Hep2 cells assessed as increase in pro-apoptotic Bax protein at 36 uM after 6 hrs by Western blot analysis; assay type: functional, cell-based
In short: (§6)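 Treatment: 36 µM for 0, 6, 12 or 24 h, alone or with 2.5 mM N-acetylcysteine or 500 U/mL catalase. Lysis 60 min at 4 °C in Hepes pH 7.4/1% Triton X-100 with phosphatase and protease inhibitors, spin 13000g. Lysates run on 12% SDS-PAGE, blotted to nitrocellulose, probed with polyclonal antibodies, HRP/DAB detection. Representative of ≥3 experiments.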

HEp-2 [23] = assay: Induction of apoptosis in human Hep2 cells assessed as increase in cytochrome c at 36 uM after 12 hrs by Western blot analysis; assay type: functional, cell-based; in short: as §6
HEp-2 [24] = assay: Induction of apoptosis in human Hep2 cells assessed as decrease in Bcl-2 at 36 uM after 12 hrs by Western blot analysis; assay type: functional, cell-based; conditions: in the assay text read “after 24 hrs” for “after 12 hrs”; in short: as §6
HEp-2 [25] = assay: Induction of apoptosis in human Hep2 cells assessed as increase in AIF level at 36 uM after 6 hrs by Western blot analysis; assay type: functional, cell-based; in short: as §6

Work on `C=C1C(=O)[C@]23[C@H](O)[C@H]1CC[C@H]2[C@@]12CO[C@]3(O)[C@@H](O)[C@@H]1C(C)(C)CC[C@@H]2O` [ORIDONIN] yielded a pIC50 (HEp-2 [1]) of 4.43, an Activity (HEp-2 [2]) of 50% and an Activity (HEp-2 [3]) of 26.57%. The Activity (HEp-2 [4]) was “Active”, the Activity (HEp-2 [5]) was 32.84% and the Activity (HEp-2 [6]) was 40.57%. The Activity (HEp-2 [7]) was 25.84%, the Activity (HEp-2 [8]) was “Active” and the Activity (HEp-2 [9]) was 16.65%. For the same compound, the Activity (HEp-2 [10]) was 17.25%, the Activity (HEp-2 [11]) was 24.21% and the Activity (HEp-2 [12]) was 24.86%. It also gave an Activity (HEp-2 [13]) of 4.41%, an Activity (HEp-2 [14]) of 3.39% and an Activity (HEp-2 [15]) of 14%. For the same compound, the Activity (HEp-2 [16]) was “Active”, the Activity (HEp-2 [17]) was “Active” and the Activity (HEp-2 [18]) was “inactive”. The Activity (HEp-2 [19]) was “inactive”, the Activity (HEp-2 [20]) was 58.6% and the Activity (HEp-2 [21]) was 89.31%. The Activity (HEp-2 [22]) was “Active”, the Activity (HEp-2 [23]) was “Active” and the Activity (HEp-2 [24]) was “Active”. For the same compound, the Activity (HEp-2 [25]) was “Active”.
